From PMC12393413 (bioRxiv, 2025) come the findings set out here.

One assay relates to 4T1-CERS2^+/+ cells. Put plainly: Mitochondrial Ca2+ by Rhod-2 AM confocal microscopy. The assay is classed as cell-based, mouse. Particulars: 6 h. Summed up: (§1)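 Cells were seeded on glass-bottom dishes and grown overnight to ~70% confluence, in triplicate. Exposure was 6 h to test compound (5 or 10 μM) or thapsigargin (1 or 2 μM) as ER Ca2+-depletion control. Cells were rinsed in HBSS and co-loaded 20 min at 37°C with 1 μM Mag-Fluo-4 AM (ER Ca2+) and 100 nM Rhod-2 AM (mitochondrial Ca2+).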

The next assay deals with 4T1-CERS2^−/− cells. The description is as above. Particulars: 6 h. Type of assay: cell-based, mouse. Summed up:
as §1

The next assay has as its system MDA-MB-468 cells. Put plainly: Western blot analysis of UPR / PERK-eIF2α-ATF4 pathway proteins. The assay is classed as cell-based, human. Particulars: for baseline phosphorylation of PERK and eIF2α, inhibitor alone: Western blot; for effect on DH20931-induced accumulation of ATF4 protein / effect on DH20931-induced phosphorylation of PERK and eIF2α: co-treatment with DH20931, Western blot. Summed up: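 Treatment lasted 24 h at 0, 2.5, 5, 10 or 20 μM test compound. Western blots were developed with BCIP/NBT substrate. Bands were quantified by densitometry and normalized to a loading control such as β-actin.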

For `C/C=C(/C)C(=O)O[C@H]1C(C)=C2[C@H]([C@@H]1OC(=O)CCCCCCC)[C@@](C)(OC(C)=O)C[C@H](OC(=O)CCC)[C@@]1(O)[C@H]2OC(=O)[C@@]1(C)O` [Tg, thapsigargin], in the assay on 4T1-CERS2^+/+ cells, the “mitochondrial Ca2+ levels” value is listed as “increase in mitochondrial Ca^2+ levels”. Also, in the assay on 4T1-CERS2^−/− cells, the “mitochondrial Ca2+ increase in the absence of CerS2” value is on record as “completely abolished”.
For the molecule `Cc1ccc2cc(-c3c(C)ccc(C(=O)c4c(-c5ccccc5)n(C)n(-c5ccccc5)c4=O)c3N)ccc2n1` [AMG44], in the assay on MDA-MB-468 cells, the “baseline phosphorylation of PERK and eIF2α, inhibitor alone” value is “decrease in the baseline phosphorylation levels of both PERK and eIF2α”; the “effect on DH20931-induced accumulation of ATF4 protein” value is on record as “attenuated the DH20931-induced accumulation of ATF4 protein”; the “effect on DH20931-induced phosphorylation of PERK and eIF2α” value is given as “markedly diminished it”.
On to `Cn1cc(-c2ccc3c(c2)CCN3C(=O)Cc2cccc(C(F)(F)F)c2)c2c(N)ncnc21` [GSK2606414], for which, in the assay on MDA-MB-468 cells, the “baseline phosphorylation of PERK and eIF2α, inhibitor alone” value is “decrease in the baseline phosphorylation levels of both PERK and eIF2α”; the “effect on DH20931-induced accumulation of ATF4 protein” value is “attenuated the DH20931-induced accumulation of ATF4 protein”; the “effect on DH20931-induced phosphorylation of PERK and eIF2α” value was “did not affect the DH20931-induced phosphorylation”.
